Experiments:
[1] = In vitro cytotoxicity against uninfected ATH-8 (human T-cell) cell line.; format: functional; details: read-out: CD50 (the source's name)
How it was run: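 Uninfected ATH-8 cells; the value is the dose that reduces viability by 50%. Concentrations tested up to […].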

[2] = In vitro effective dose which provides 50% protection of ATH-8 cells against the cytopathic effect of HIV; range 5-10 uM; format: functional; details: Homo sapiens, read-out: ED50 (the source's name)
[3] = In vitro effective dose which provides 50% protection of ATH-8 cells against the cytopathic effect of HIV; format: functional; details: Homo sapiens, read-out: ED50 (the source's name)
How it was run: (§1)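 ATH-8 cells infected with HIV-1 (HTLV-III_B strain) and read as the dose giving 50% protection against viral cytopathic effect. Reported as a range from ≥3 experiments, each including a standard such as AZT.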

[4] = In vitro effective dose which provides 50% protection of ATH-8 cells against the cytopathic effect of HIV; range 10-50 uM; format: functional; details: Homo sapiens, read-out: ED50 (the source's name); how it was run: as §1
[5] = tested on: Human immunodeficiency virus 1; assay: Concentration required to inhibit HIV replication by 50%; format: functional, organism-based
How it was run: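 Human PBM from a normal donor, isolated by Ficoll-Hypaque and stimulated with PHA (5 μg/mL) for 24 h in RPMI 1640/15% FBS/IL-2. Cells plated at 5 × 10⁵ per well and infected with 20 TCID₅₀ of AZT-resistant patient isolate HIV-1 ERS 205pre, with drug added. Incubated at 37 °C for 7 days; half the medium and drug replaced on day 4. Day-7 supernatant p24 gag measured by radioimmunoassay.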

[6] = In vitro effective dose which provides 50% protection of ATH-8 cells against the cytopathic effect of HIV; range 5-15 uM; format: functional; details: Homo sapiens, read-out: ED50 (the source's name); how it was run: as §1
[7] = In vitro effective dose which provides 50% protection of ATH-8 cells against the cytopathic effect of HIV; Range 5-10 uM; format: functional; details: Homo sapiens, read-out: ED50 (the source's name)

Compound	CC50 [1] [µM]	EC50 [3] [µM]	IC50 [5] [µM]	further results
Nc1ncnc2c1ncn2[C@H]1CC[C@@H](CO)O1	> 200	–	–	EC50 [2]: 5 µM
Nc1ccn([C@H]2CO[C@@H](CO)C2)c(=O)n1	> 100	> 100	–	–
Nc1nc(O)c2ncn([C@H]3CO[C@@H](CO)C3)c2n1	> 500	–	17.5	EC50 [4]: 10 µM
Nc1ncnc2c1ncn2[C@H]1CO[C@@H](CO)C1	> 100	–	8.2	EC50 [6]: 5 µM
Cc1cn([C@H]2CO[C@@H](CO)C2)c(=O)[nH]c1=O	> 100	> 100	–	–
OC[C@H]1C[C@@H](n2cnc3c(O)ncnc32)CO1	> 100	> 100	–	–
Nc1nc(O)c2ncn([C@H]3CC[C@@H](CO)O3)c2n1	> 200	–	–	EC50 [7]: 5 µM
O=c1[nH]cnc2c1ncn2[C@H]1CC[C@@H](CO)O1 [DIDANOSINE]	–	–	1.28	–
